The source made the active and inactive calls. The calls are words filed in the database; no cut-off is given here.
What was measured:
QBI293 [1] = test: Induction of microtubule stabilization in human QBI293 cells assessed as increase in acetylated alpha-tubulin at 1 uM after 4 hrs by ELISA relative to vehicle treated control; type: cell-based
Outline: (§1)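 QBI293 cells exposed to compound at 1 μM. Acetylated α-tubulin expressed as fold-change over vehicle-treated cells and over cells given 0.1 μM cevipabulin as positive control. Significance by two-tailed t-test.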

[2] = Drug level in CD1 mouse brain at 5 mg/kg, ip after 1 hr by LC-MS/MS system; type: ADME, organism-based; set-up: dose 5 mg/kg, route intraperitoneal; conditions: read-out: Drug uptake
Outline: (§2)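 2-month-old CD1 mice (about 20 g) given 5 mg/kg ip; brain and plasma sampled at 1 h. Hemispheres sonicated in 10 mM ammonium acetate pH 5.7 (1:2 w/v); plasma from EDTA blood spun 4500g, 10 min, 4 °C. Acetonitrile extraction, then UPLC-MS/MS in positive ESI MRM mode. Quantified against spiked standard curves at 0.005–5 μM in matching matrix.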

[3] = Drug level in CD1 mouse plasma at 5 mg/kg, ip after 1 hr by LC-MS/MS system; type: ADME, organism-based; set-up: dose 5 mg/kg, route intraperitoneal; outline: as §2
[4] = Ratio of drug level in brain to plasma in CD1 mouse at 5 mg/kg, ip after 1 hr by LC-MS/MS system
[5] = Ratio of drug level in brain to plasma in CD1 mouse at 5 mg/kg, ip after 1 hr by LC-MS/MS system; type: ADME, organism-based; set-up: dose 5 mg/kg, route intraperitoneal; conditions: brain and plasma, read-out: BPR
Outline: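 CD1 mice (2 months, about 20 g) dosed 5 mg/kg ip; brain and plasma taken at 1 h. Each extracted with acetonitrile and measured by LC-MS/MS MRM against matrix standard curves (0.005–5 μM). Value is the brain concentration divided by the plasma concentration.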

QBI293 [6] = test: Induction of microtubule stabilization in human QBI293 cells assessed as increase in acetylated alpha-tubulin at 1 uM after 4 hrs by ELISA relative to 0.1 uM treated triazolopyrimidines cevipabulin; type: cell-based; outline: as §1
[7] = target: ATP-dependent translocase ABCB1 (Homo sapiens, UniProt P08183); test: Inhibition of human P-glycoprotein expressed in NCI/ADR-RES cells assessed as reduction of calcein-AM transport after 20 mins by fluorescence assay; type: cell-based
ATP-dependent translocase ABCB1, sequence (P08183 whole entry): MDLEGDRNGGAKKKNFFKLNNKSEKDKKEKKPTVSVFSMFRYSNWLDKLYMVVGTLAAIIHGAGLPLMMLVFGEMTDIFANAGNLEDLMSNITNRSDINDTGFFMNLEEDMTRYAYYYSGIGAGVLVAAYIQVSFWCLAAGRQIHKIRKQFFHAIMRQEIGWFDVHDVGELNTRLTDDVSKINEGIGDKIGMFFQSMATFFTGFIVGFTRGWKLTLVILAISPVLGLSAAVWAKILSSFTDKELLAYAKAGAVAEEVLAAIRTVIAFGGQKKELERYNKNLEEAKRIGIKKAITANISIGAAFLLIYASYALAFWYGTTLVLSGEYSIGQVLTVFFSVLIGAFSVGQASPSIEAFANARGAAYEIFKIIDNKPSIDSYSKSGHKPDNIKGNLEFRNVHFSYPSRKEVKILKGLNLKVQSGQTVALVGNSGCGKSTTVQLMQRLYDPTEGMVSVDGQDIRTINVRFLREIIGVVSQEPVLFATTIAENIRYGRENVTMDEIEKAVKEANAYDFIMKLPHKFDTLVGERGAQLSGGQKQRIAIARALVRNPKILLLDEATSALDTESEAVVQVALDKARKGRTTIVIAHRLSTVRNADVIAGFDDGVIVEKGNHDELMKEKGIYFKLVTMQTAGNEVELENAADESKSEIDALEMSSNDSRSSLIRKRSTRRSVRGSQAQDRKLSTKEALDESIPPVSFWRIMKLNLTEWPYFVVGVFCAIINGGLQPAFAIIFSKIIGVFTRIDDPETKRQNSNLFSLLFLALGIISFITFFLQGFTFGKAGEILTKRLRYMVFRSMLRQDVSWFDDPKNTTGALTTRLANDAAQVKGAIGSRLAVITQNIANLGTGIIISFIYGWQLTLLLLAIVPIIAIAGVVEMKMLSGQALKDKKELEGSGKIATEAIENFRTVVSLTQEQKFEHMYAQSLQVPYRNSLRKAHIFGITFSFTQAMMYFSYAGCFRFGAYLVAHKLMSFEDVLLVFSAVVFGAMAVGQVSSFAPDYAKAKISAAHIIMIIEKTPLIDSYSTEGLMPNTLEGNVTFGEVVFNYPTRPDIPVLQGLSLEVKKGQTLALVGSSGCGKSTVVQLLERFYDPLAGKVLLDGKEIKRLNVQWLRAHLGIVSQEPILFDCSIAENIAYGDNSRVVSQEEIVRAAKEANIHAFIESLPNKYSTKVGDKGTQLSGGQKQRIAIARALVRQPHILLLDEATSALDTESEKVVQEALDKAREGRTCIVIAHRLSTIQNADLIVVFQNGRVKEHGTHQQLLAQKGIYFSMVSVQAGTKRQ

[8] = Ratio of AUC for free drug level in brain to plasma in CD1 mouse at 5 mg/kg, ip after 1 hr by LC-MS/MS system; type: ADME, organism-based; set-up: dose 5 mg/kg, route intraperitoneal; conditions: brain and plasma
Mus musculus = test: Induction of microtubule stabilization in wild type mouse assessed as increase in acetylated alpha-tubulin level in brain at 1 mg/kg, ip after 4 to 6 days; type: functional, organism-based; set-up: dose 1 mg/kg
Outline: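 Wild-type mice (n = 3 per group) dosed 1 mg/kg ip once daily for 4 or 6 days; acetylated α-tubulin measured in brain homogenates, expressed relative to controls; significance by ANOVA with Dunnett's multiple comparison test.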

QBI293 [9] = test: Induction of microtubule stabilization in human QBI293 cells assessed as increase in acetylated alpha-tubulin at 0.1 uM after 4 hrs by ELISA relative to vehicle treated control; type: cell-based
[10] = Ratio of AUC for drug level in brain to plasma in CD1 mouse at 5 mg/kg, ip after 1 hr by LC-MS/MS system; type: ADME, organism-based; set-up: dose 5 mg/kg, route intraperitoneal; conditions: brain and plasma, read-out: Ratio AUC
Outline: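 2-month-old CD1 mice given 5 mg/kg ip; brain hemispheres (homogenized 1:2 w/v in 10 mM ammonium acetate pH 5.7) and EDTA plasma collected over a 16 h time course. Acetonitrile-precipitated supernatants quantified by LC-MS/MS (MRM, positive ESI) with spiked standard curves 0.005–5 μM.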

Row | concentration at 1 h [2] [nM] | concentration at 1 h [3] [nM] | BPR [4] | Structure (SMILES) | fold change (FC) (QBI293 [1]) | fold change (FC) (QBI293 [6]) | also measured
1 | 20 | 200 | 0.15 | CC(=O)N(C)CCCOc1cc(F)c(-c2c(Cl)nc3ncnn3c2N[C@@H](C)C(F)(F)F)c(F)c1 | 1.3 |  | 
2 | 170 | 1500 |  | C[C@H](Nc1c(-c2c(F)cc(OCCCNC(=O)C(C)(C)C)cc2F)c(Cl)nc2ncnn12)C(F)(F)F | 2.4 | 0.7 | Kp at 1 h [5]: 0.12
3 | 2400 | 2800 | 0.8 | C[C@H](Nc1c(-c2c(F)cc(F)cc2F)c(Cl)nc2ncnn12)C(F)(F)F | 1.3 | 0.4 | 
4 | 600 | 1200 | 0.49 | C[C@H](Nc1c(-c2c(F)cc(OCCCN3CCOCC3)cc2F)c(Cl)nc2ncnn12)C(F)(F)F | 4.1 | 1.2 | 
5 | 230 | 160 | 1.5 | C[C@H](Nc1c(-c2c(F)cc(OCCCNCC(F)(F)F)cc2F)c(Cl)nc2ncnn12)C(F)(F)F | 2.1 | 0.6 | 
6 | 40 | 1300 | 0.03 | C[C@H](Nc1c(-c2c(F)cc(OCCCN)cc2F)c(Cl)nc2ncnn12)C(F)(F)F | 26.5 | 3.4 | fold change (FC) (QBI293 [9]): 4.2

Second part, the compound before the results:

Row | Structure (SMILES) | concentration at 1 h [2] [nM] | concentration at 1 h [3] [nM] | BPR [4] | fold change (FC) (QBI293 [1]) | fold change (FC) (QBI293 [6]) | also measured
7 | C[C@H](Nc1c(-c2c(F)cc(OCCCF)cc2F)c(Cl)nc2ncnn12)C(F)(F)F |  |  |  | 1.4 |  | 
8 | C[C@H](Nc1c(-c2c(F)cc(OCCCN(C)C)cc2F)c(Cl)nc2ncnn12)C(F)(F)F | 1300 | 4900 |  | 9.1 | 1.3 | inhibition (INH) [7]: Not Active; Kp uu at 1 h [8]: 0.09; Activity (Mus musculus): Active; fold change (FC) (QBI293 [9]): 2; Kp at 1 h [10]: 0.37
9 | CN(C)CCCOc1cc(F)c(-c2c(Cl)nc(-c3ccccn3)nc2NCC(F)(F)F)c(F)c1 |  |  |  | 0.9 |  | 
10 | Cc1nnc(Cl)c(-c2c(F)cc(F)cc2F)c1-c1ccc(Cl)s1 |  |  |  | 1.3 |  | 
11 | C[C@H](Nc1nc(-c2ccccn2)nc(Cl)c1-c1c(F)cc(F)cc1F)C(F)(F)F | 1500 | 4300 |  | 4.2 | 0.9 | 
12 | Cc1nnc(Cl)c(-c2c(F)cc(F)cc2F)c1-c1ccc(Cl)cc1 |  |  |  | 1.5 |  | 
13 | CC(C)Nc1c(-c2c(F)cc(F)cc2F)c(Cl)nc2nccnc12 |  |  |  | 1 |  | 
14 | COc1ccccc1N1CCN(C(=O)c2cc(=O)c3cc(C)cc(C)c3o2)CC1 |  |  |  | 0.9 |  | 

Source: ChEMBL document CHEMBL3352463, “Brain-penetrant, orally bioavailable microtubule-stabilizing small molecules are potential candidate therapeutics for Alzheimer's disease and related tauopathies” (J Med Chem, 2014)
